The list is not random: actives were taken first. Their share in the collection is about 2.3%.
HSP90 inh: HSP90 refolding inhibition in rabbit reticulocyte lysate | AID 1789 | inhibition, % at 5.6 µM | luciferase refolding luminescence, 3 h | 290,000 compounds, 0.91% hits;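 active = inhibition above the screen-wide mean plus 3 SD, computed separately per campaign, cut at about 16% in these data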;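 note: inhibitors lower the luminescence because luciferase stays unfolded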
STAT3 act-1: STAT3 signaling activation | U3A cells, IL-6 STAT3-luciferase reporter, luminescence; 100% = signal with IL-6 EC80 alone | activation (% of control), % at 5.6 µM | 190,000 compounds, 0.91% hits;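 active = activation above the screen-wide mean of compound activation plus 3 SD, cut at about 130% in these data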
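system = STAT3-luciferase reporter U3A cells | reagent = IL-6 stimulus at 33 ng/mL final | timing = 1 h compound pre-exposure, 6 h IL-6 stimulation, 37 °C | measured by = luminescence | evaluation = % activation versus median of IL-6-stimulated wells | control set = IL-6-only wells as 100% reference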
STAT3 inh: inhibitors of IL-6 induced STAT3 signaling; U3A cells, IL-6 STAT3-luciferase reporter, luminescence; host cell line lacks STAT1; inhibition, % at 5.5 µM; 190,000 compounds, 0.89% hits; AID 862;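 active = inhibition above the mean inhibition across all screened compounds plus 3 SD, cut at about 44% in these data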
TRAIL sens C8: caspase-8 TRAIL sensitization; AID 624354; 360,000 compounds, 1% hits; inhibition (viability loss, TRAIL sensitization), % at 10 µM; NB7+C8 cells + TRAIL, ATPlite viability luminescence;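 active = compounds causing at least 50% loss of cell viability in the single-dose screen, relative to plate controls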
STAT1 blocker: reduces IFN-gamma driven STAT1 reporter signal; NIH 3T3 STAT1-luciferase reporter, luminescence; inhibition, % at 5.5 µM; 200,000 compounds, 0.35% hits;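 active = inhibition above a set limit, the mean inhibition across all tested compounds plus 3 SD, cut at about 34% in these data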
PPC-1+TRAIL kill: PPC-1 cancer cell killing with TRAIL present; cell killing (% activity), % at 4 µM or 5 µM; PPC-1 cells + TRAIL, ATPLite viability luminescence; 220,000 compounds, 0.41% hits;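 active = cell killing above 50% in the first pass at 4 µM, then a duplicate retest at 5 µM averaging 50% or more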
STAT3 act-2: confirmation of STAT3 signaling activators. shares compounds with STAT3 act-1. U3A STAT3-luciferase reporter, IL-6 potentiation, luminescence; U3A cells lack STAT1; 100 means same as IL-6 alone. AID 1267. potentiation (% of control), % at 5.7 µM. 1,200 compounds, 64% hits;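 active = percent activation of the STAT3 luciferase reporter above a set limit taken from the earlier primary screen, cut at about 130% in these data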
NFkB act STAT3ct: activates NF-kappaB, counter-screen to STAT3 activators. human cells, NF-kappaB reporter activation. shares compounds with STAT3 act-1. activation (% of control), % at 5.7 µM. 1,200 compounds, 11% hits. AID 1309; in the data active = activation above about 120%;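 note: reporter induced by TNF-alpha stimulation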
STAT1 act STAT3c: STAT1 activation in STAT3 activator counter-screen. shares compounds with STAT3 act-1. NIH 3T3 STAT1-luciferase reporter, IFN-gamma, luminescence. activation (% of control), % at 5.7 µM. 1,200 compounds, 13% hits;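 active = activation above the solvent-only control well mean plus 3 SD, set per screening run, cut at about 120% in these data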
Hits are given with their value; 0 = inactive; - = no result given.

SMILES	HSP90 inh	STAT3 act-1	STAT3 inh	TRAIL sens C8	STAT1 blocker	PPC-1+TRAIL kill	STAT3 act-2	NFkB act STAT3ct	STAT1 act STAT3c
CCc1cc2c(=O)c(-c3cnn(-c4ccccc4)c3)c(C)oc2cc1OCC(=O)Nc1cccc(C)c1	0	0	0	0	0	0	-	-	-
Cc1oc(/N=C/c2ccccc2O)c(C#N)c1C	0	145.9	0	0	0	0	156.9	0	0
COc1ccc(Nc2nc(C)cc(C)c2C#N)cc1	0	137.2	0	0	0	0	149.9	0	0
S=C1NC2(CCCC2)Nc2ccccc21	0	143	0	0	0	0	144	0	0
Cc1ccccc1S(=O)(=O)Nc1nc2ccccc2nc1N1CCc2ccccc2C1	0	136	0	0	0	0	135	0	0
CCOc1ccccc1C1CC(c2cccs2)=NN1S(C)(=O)=O (centres undefined)	0	137	0	0	0	0	147	0	0
O=C1C(=O)N(CC(=O)N2CCCC2)c2ccccc21	0	0	0	0	0	0	-	-	-
Cn1cnc([N+](=O)[O-])c1Sc1ccncn1	-	-	-	0	-	-	-	-	-
O=C(NCCC(=O)N(CCc1ccccc1)Cc1ccccc1)c1ccccc1Cl	-	-	-	0	-	-	-	-	-
O=S(=O)(c1ccccc1)N1CCN(CC2CC3C=CC2C3)CC1 (centres undefined)	0	0	0	0	0	0	-	-	-
Cc1ccc(C)n1-c1nccc(-c2ccco2)n1	0	0	0	0	0	0	-	-	-
COc1ccc(NC(=O)Cc2ccccc2)cn1	0	0	0	0	0	0	-	-	-
COc1ccccc1NC(=O)COC(=O)Cc1c[nH]c2ccccc12	0	140.7	0	0	0	0	141.9	0	0
CN(C)C(=O)c1ccc(N/C=C(\C=O)c2nc3ccccc3o2)cc1	0	141.1	0	0	0	0	138.1	0	0
CC(=O)NCCn1c(C)cc2ccccc21	-	-	-	0	-	0	-	-	-
Cc1ccc(C)n1-c1nccc(-c2cccs2)n1	0	140	0	0	0	0	0	0	0
CCC(C)NC(=O)C(NS(=O)(=O)c1cccc2nsnc12)c1ccccc1 (centres undefined)	0	138.7	0	0	0	0	0	0	0
COc1cc(/C=N/NC(=O)c2nc(-c3ccccc3)n(-c3ccccc3)n2)ccc1O	0	0	0	0	0	0	-	-	-
CCN(CC)CCNC(=O)c1cc2c(-c3ccc(Cl)cc3)nn(C)c2s1	0	177	0	0	0	0	165	0	0
O=C(NC1CCCCC1)c1cccc2c1C(=O)c1ccc(-c3ccc(OC(F)(F)F)cc3)cc1S2(=O)=O	-	-	-	0	-	-	-	-	-
CCCCNC(=O)CN1C(=O)COc2ccc(S(=O)(=O)N3CCCCCC3)cc21	0	-	-	0	-	-	-	-	-
O=C/C(=C\Nc1ccc(C(=O)N2CCOCC2)cc1)c1nc2ccccc2o1	0	160.8	0	0	0	0	153.4	0	0
O=c1[nH]c(-c2ccncc2)nc2ccccc12	0	0	0	0	0	0	-	-	-
Cc1c(OC(C)C(=O)NC(Cc2c[nH]c3ccc(O)cc23)C(=O)O)ccc2c1oc(=O)c1ccccc12 (centres undefined)	0	-	-	0	-	-	-	-	-
O=C(COC(=O)c1ccc2c(c1)C(=O)N(Cc1ccncc1)C2=O)Nc1ccccc1[N+](=O)[O-]	0	138.2	0	0	0	0	146.6	0	0
SMILES	HSP90 inh	STAT3 act-1	STAT3 inh	TRAIL sens C8	STAT1 blocker	PPC-1+TRAIL kill	STAT3 act-2	NFkB act STAT3ct	STAT1 act STAT3c
CCCCCCc1nc(C(N)=O)c2[nH]c(=O)n(-c3ccc(OCC)cc3)c2n1	0	-	-	0	-	-	-	-	-
Cn1c(=O)c(/C=C/c2ccc(F)cc2)nc2ccccc21	0	152.3	0	0	0	0	176.9	0	128.6
COc1ccccc1NC(=O)c1[nH]c(C)c(C(C)=O)c1C	0	162.3	0	0	0	0	158.1	0	0
N#Cc1sc2nc(-c3ccccc3)cc(C(F)(F)F)c2c1N	0	148	0	0	0	-	155	0	0
CN1CCN(C(=O)CNc2ccc(C(F)(F)F)cc2[N+](=O)[O-])CC1	0	162	0	0	0	0	157	0	0
CCCCCC(=O)Nc1nc(C)c(-c2csc(Nc3ccc(Cl)cc3)n2)s1	0	148.3	0	0	0	0	0	0	0
Cc1cc(C)c2sc(N(CCCN(C)C)C(=O)c3ccc(S(=O)(=O)N(C)Cc4ccccc4)cc3)nc2c1	-	-	-	0	-	-	-	-	-
CN(CC(=O)Nc1nc2ccccc2s1)S(=O)(=O)c1ccc(Cl)cc1	0	156.2	0	0	0	0	0	0	0
COC(=O)c1ccc(NC(=O)c2ccccc2)o1	0	0	0	0	0	0	-	-	-
COc1ccc(S(=O)(=O)N2CCC3(CC2)CC(=O)c2ccccc2O3)cc1C	-	-	-	0	-	-	-	-	-
O=C(NC1CCCCC1)N1CCC(c2nc(-c3ccc(S(=O)(=O)N4CCCC4)cc3)no2)CC1	0	0	0	0	0	0	-	-	-
O=C1C2C3C=CC(C3)C2C(=O)N1CNc1ccccn1 (centres undefined)	0	139.6	0	0	0	0	0	0	0
CCn1c(C)c(/C=N/Nc2nc3ccccc3s2)c2ccccc21	0	136	0	0	0	0	0	0	0
CN(C)c1ccc(NS(=O)(=O)c2cccc(Cl)c2)cc1	0	0	0	0	0	0	-	-	-
CSc1nnc2c3ccccc3c3ccccc3c2n1	0	162.3	0	0	0	0	147.2	0	0
NCCCC(=O)N1c2ccccc2Sc2ccc(Cl)cc21	0	-	-	0	-	-	-	-	-
Cc1nn(-c2ccccc2)c2c1C(c1cccs1)C(C#N)=C(N)O2 (centres undefined)	0	148.5	0	0	0	0	0	0	0
COc1cccc(NC(=O)CSc2nc3c([nH]c4ccccc43)c(=O)n2C)c1	0	139	0	0	0	0	0	0	0
Cc1cc2ccccc2n1CCNC(=O)C(C)(C)C	-	-	-	0	-	0	-	-	-
COc1ccccc1NC(=O)COC(=O)/C=C/c1cccs1	-	-	-	0	-	-	-	-	-
O=C1Cn2c(nc3ccccc32)N1c1cccc(C(F)(F)F)c1	0	136.2	0	0	0	0	0	0	0
N#C/C(=C(/O)COC(=O)c1ccc(O)cc1)c1nc2ccccc2[nH]1	0	-	-	0	-	0	-	-	-
COC1=CC(=O)C=C(OC)C1=O	-	-	-	0	-	-	-	-	-
Cc1cc(NC(=O)CN2CC(C)OC(C)C2)n(-c2nc3ccccc3s2)n1 (centres undefined)	0	150	0	0	0	0	133	0	0
COc1cccc(CN(C)C(=O)c2cc(COc3c(F)cccc3F)on2)c1	0	0	0	0	0	0	-	-	-
CN(C)c1ccc(C2Nc3ccccc3C(=O)N2CCCN2CCOCC2)cc1 (centres undefined)	0	-	-	0	-	0	-	-	-

Screens from PubChem BioAssay.
